# Reference: ChEMBL document CHEMBL1149388, “Synthesis and structure-activity relationships of 3-[(2-methyl-1,3-thiazol-4-yl)ethynyl]pyridine analogues as potent, noncompetitive metabotropic glutamate receptor subtype 5 antagonists; search for cocaine medications” (J Med Chem, 2006)
# The source made the active and inactive calls. The rule behind the calls is not given here.
# Target: Metabotropic glutamate receptor 5 (Homo sapiens, UniProt P41594)
# Assay: Displacement of [3H]MPEP from cloned human mGluR5 transfected in HEK293-T cells
# Assay type: cell-based
# Method in brief: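 HEK293-T cells transiently transfected with cloned mGluR5 cDNA. Binding used 3.0 nM [3H]-MPEP with varying unlabeled ligand in 50 mM Tris-Cl, 0.9% NaCl, pH 7.4, incubated 90 min at 20 °C. Membranes were harvested on PEI-pretreated GF/C filters and counted by scintillation to obtain Ki.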
# Sequence of Metabotropic glutamate receptor 5 (Homo sapiens, UniProt P41594) (P41594 whole entry): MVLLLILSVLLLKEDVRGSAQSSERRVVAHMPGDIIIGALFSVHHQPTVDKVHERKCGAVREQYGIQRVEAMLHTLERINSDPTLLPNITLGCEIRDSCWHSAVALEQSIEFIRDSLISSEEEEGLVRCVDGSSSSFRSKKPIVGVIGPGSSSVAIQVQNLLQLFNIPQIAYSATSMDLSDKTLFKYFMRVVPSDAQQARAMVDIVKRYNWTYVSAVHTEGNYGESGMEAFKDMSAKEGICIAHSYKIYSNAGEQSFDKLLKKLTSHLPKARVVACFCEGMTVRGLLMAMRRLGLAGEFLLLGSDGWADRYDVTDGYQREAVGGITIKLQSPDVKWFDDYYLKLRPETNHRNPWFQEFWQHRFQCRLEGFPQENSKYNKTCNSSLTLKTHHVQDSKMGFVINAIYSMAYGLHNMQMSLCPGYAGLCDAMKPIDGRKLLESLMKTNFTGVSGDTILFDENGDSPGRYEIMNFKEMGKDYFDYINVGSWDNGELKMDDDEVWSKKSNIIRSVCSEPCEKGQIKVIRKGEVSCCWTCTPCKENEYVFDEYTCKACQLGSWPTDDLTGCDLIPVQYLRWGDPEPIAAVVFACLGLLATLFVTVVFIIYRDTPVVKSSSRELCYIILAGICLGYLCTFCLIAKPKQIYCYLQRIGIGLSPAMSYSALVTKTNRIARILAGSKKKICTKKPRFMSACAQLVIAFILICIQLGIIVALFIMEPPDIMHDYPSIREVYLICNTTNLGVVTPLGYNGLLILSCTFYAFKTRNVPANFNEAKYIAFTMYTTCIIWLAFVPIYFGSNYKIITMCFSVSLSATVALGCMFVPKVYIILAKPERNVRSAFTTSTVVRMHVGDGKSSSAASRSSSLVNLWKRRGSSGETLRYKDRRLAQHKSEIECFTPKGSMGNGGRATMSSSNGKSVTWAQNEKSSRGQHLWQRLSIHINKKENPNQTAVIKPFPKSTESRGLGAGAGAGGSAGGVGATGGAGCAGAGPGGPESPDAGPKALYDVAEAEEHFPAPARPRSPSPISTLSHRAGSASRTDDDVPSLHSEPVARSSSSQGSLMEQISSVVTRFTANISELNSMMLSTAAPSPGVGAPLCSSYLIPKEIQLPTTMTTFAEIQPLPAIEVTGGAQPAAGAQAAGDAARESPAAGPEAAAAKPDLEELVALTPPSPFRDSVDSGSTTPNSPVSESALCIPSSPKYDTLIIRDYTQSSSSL
row,Ki [nM],SMILES
1,1,C=Cc1cncc(C#Cc2csc(C)n2)c1
2,0.37,Cc1nc(C#Cc2cccc(C#N)c2)cs1

# Target: Metabotropic glutamate receptor 5 (Rattus norvegicus, UniProt P31424)
# Assay: Displacement of [3H]MPEP from mGluR5 in rat brain membranes
# Assay type: cell membranes
# Sequence of Metabotropic glutamate receptor 5 (Rattus norvegicus, UniProt P31424) (P31424 whole entry): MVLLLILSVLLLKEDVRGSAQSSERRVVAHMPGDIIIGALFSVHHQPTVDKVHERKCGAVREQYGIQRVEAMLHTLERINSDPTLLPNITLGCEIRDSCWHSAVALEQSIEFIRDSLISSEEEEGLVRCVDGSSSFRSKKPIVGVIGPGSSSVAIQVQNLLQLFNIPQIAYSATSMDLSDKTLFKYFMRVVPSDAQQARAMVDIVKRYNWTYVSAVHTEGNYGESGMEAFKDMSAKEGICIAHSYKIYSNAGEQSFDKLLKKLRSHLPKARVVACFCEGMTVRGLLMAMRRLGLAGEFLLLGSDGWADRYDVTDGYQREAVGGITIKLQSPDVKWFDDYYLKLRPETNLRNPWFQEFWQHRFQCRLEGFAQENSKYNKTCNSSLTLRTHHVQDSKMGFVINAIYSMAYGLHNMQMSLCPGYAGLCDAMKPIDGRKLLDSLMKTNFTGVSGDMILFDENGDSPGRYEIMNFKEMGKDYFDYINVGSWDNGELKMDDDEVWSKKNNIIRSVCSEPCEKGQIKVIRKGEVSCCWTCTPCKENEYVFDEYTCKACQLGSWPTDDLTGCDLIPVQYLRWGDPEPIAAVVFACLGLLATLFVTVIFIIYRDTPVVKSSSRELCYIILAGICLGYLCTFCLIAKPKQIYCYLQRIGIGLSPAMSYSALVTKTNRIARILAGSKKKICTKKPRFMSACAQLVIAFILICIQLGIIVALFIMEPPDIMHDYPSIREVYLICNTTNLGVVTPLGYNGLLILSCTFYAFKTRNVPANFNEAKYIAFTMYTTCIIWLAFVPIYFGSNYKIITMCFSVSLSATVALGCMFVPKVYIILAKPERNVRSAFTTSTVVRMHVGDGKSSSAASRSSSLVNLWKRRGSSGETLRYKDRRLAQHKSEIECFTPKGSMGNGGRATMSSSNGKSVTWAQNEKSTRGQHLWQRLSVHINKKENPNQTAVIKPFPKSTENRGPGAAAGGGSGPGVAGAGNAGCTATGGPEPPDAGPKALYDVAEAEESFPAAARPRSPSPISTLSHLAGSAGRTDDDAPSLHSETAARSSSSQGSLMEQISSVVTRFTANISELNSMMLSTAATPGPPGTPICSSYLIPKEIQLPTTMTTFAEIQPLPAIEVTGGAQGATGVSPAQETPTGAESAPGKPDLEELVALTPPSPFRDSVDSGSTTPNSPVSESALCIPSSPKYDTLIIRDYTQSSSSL
row,Ki [nM],SMILES
1,0.71,C=Cc1cncc(C#Cc2csc(C)n2)c1
2,0.25,Cc1nc(C#Cc2cccc(C#N)c2)cs1

# Species on record: Rattus norvegicus
# Assay: Ability to prevent reinstatement of cocaine-seeking behavior by environmental stimuli associated with cocaine availability in Wistar rat
# Assay type: functional, organism-based
# Method in brief: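 Adult male Wistar rats with jugular catheters trained to self-administer cocaine (0.25 mg/kg/infusion) under FR4 in daily 2 h sessions. Extinction continued until active-lever responding fell below 20% of baseline for 3 consecutive days. Cue-induced reinstatement was then tested 30 min after i.p. pretreatment with 5 or 10 mg/kg or vehicle (5% emulphor in saline). Active-lever responses were analysed by one-way ANOVA with Tukey tests.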
row,SMILES,Activity
1,Cc1nc(C#Cc2cccnc2)cs1,Active

# Target: Metabotropic glutamate receptor 5 (Rattus norvegicus) (UniProt P31424)
# Assay: Activity in agonist-induced phosphoinositide hydrolysis in CHO cells expressing mGluR5a
# Sequence of Metabotropic glutamate receptor 5 (Rattus norvegicus) (P31424 whole entry, looked up): as the sequence (P31424 whole entry) above
row,SMILES,IC50 [nM]
1,C(#Cc1csc(NCc2ccccc2)n1)c1cccnc1,> 10000
2,Cc1nc(C#Cc2ccc(OS(C)(=O)=O)nc2)cs1,2340
3,Cc1nc(C#Cc2cccnc2)co1,> 10000
4,Cc1nc(C#Cc2cnccn2)cs1,1830
5,CC(=O)Nc1nc(C#Cc2cccnc2)cs1,1920
6,C#Cc1nc(C#Cc2cccc(F)c2)cs1,2920
7,Cc1nc(C#Cc2cnc3ccccc3c2)cs1,> 10000
8,Cc1nc(C#Cc2cccs2)cs1,475
9,Cc1nc(C#Cc2cccc(C(N)=O)c2)cs1,1000
10,Cc1nc(C#Cc2ccc3nccnc3c2)cs1,> 10000
11,CCc1sc(C)nc1C#Cc1cccnc1,1240
12,Cc1nc(C#Cc2cccnc2)c(-c2ccccc2)s1,> 10000
13,COC(=O)Nc1nc(C#Cc2cccnc2)cs1,> 10000
14,COc1ccc(C#Cc2csc(C)n2)cn1,426
15,O=C(Nc1nc(C#Cc2cccnc2)cs1)Nc1ccc(F)cc1F,> 10000
16,Cc1nc(C#Cc2ccc(F)nc2)cs1,833
17,Cc1nc(C#Cc2cccc(O)c2)cs1,654
18,Cc1nc(C#Cc2ccsc2)cs1,337
19,Cc1nc(C#Cc2cccnc2)c(C)s1,698

row,SMILES,IC50 [nM]
1,Cc1nc(C#Cc2ccc(Cl)nc2)cs1,> 10000
2,Nc1nc(C#Cc2cccnc2)cs1,789
3,Cc1nc(C#Cc2ccc(F)cc2)cs1,2970
4,Cc1nc(/C=C/c2cccnc2)cs1,3090
5,Cc1nc(C#Cc2cncnc2)cs1,946
6,Fc1cccc(C#Cc2csc(Br)n2)c1,526
7,Cc1nc(C#Cc2cccc(F)c2)co1,> 10000
8,C=Cc1ccc(C#Cc2csc(C)n2)cn1,> 10000
9,Cc1nc(C(=O)Nc2cccc(F)c2)cs1,> 10000
10,CC(=O)Nc1cccc(C#Cc2csc(C)n2)c1,2020
11,Cc1nc(C(=O)Nc2cccnc2)cs1,> 10000
12,C#Cc1ccc(C#Cc2csc(C)n2)cn1,2950
13,Cc1nc(C#Cc2cccc(OC(F)(F)F)c2)cs1,266
14,Cc1nc(C#Cc2ccc(F)cn2)cs1,1090
15,OCC#Cc1nc(C#Cc2cccc(F)c2)cs1,> 10000
16,Cc1nc(C#Cc2cccc(C(F)(F)F)c2)cs1,413
17,Fc1cccc(C#Cc2csc(-c3cc(F)cc(F)c3)n2)c1,> 10000
18,Cc1nc(C#Cc2ccc3[nH]ccc3c2)cs1,> 10000
19,Cc1nc(C#Cc2cccnc2OS(C)(=O)=O)cs1,> 10000

# Further lines, results first:
row,IC50 [nM],SMILES
1,78.6,Nc1nc(C#Cc2cccc(F)c2)cs1
2,2.01,C=Cc1cncc(C#Cc2csc(C)n2)c1
3,49,COc1cccc(C#Cc2csc(C)n2)c1
4,10.2,Cc1nc(C#Cc2ccc(-c3ccc(F)cc3)nc2)cs1
5,0.94,Cc1nc(C#Cc2cccc(C#N)c2)cs1
6,225,COc1ccc(-c2cncc(C#Cc3csc(C)n3)c2)cc1
7,228,COc1ncccc1C#Cc1csc(C)n1
8,162,Cc1nc(C#Cc2cncc(-c3ccc(F)cc3)c2)cs1
9,36.3,COc1ccccc1C#Cc1csc(C)n1
10,60,Cc1nc(C#Cc2cncc(Br)c2)cs1
11,25.3,Cc1nc(C#Cc2cc(F)cc(F)c2)cs1
12,19.2,C#Cc1cncc(C#Cc2csc(C)n2)c1
13,140,Cc1nc(C#Cc2ccccc2F)cs1
14,192,C#Cc1ncccc1C#Cc1csc(C)n1
15,68.6,Cc1nc(C#Cc2cncc(C#CCO)c2)cs1
16,129,Cc1nc(C#Cc2cccc(Cl)c2)cs1
17,45.5,Cc1nc(C#Cc2cccnc2Cl)cs1
18,23,Cc1nc(C#Cc2cccc(F)c2)cs1
